ABHD5-PLIN5 inh = blocks binding of human ABHD5 to perilipin-5 | Q00G26+Q8WTS1 | Split G. princeps luciferase complementation, luminescence, 4 h | inhibition, % at 4 µM | 360,000 compounds, 0.78% hits;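 active = inhibition above the mean inhibition across every tested compound plus 3 SD, cut at about 22% in these data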
Beta2AR agonist = human beta-2 adrenergic receptor agonism by FAP | P07550 | Am2.2-beta2AR cells, FAP receptor internalization, flow cytometry | response, % (concentration not given with the values) | 340,000 compounds, 0.43% hits;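 active = response above a set limit, near 3 SD of response in nonfluorescent compounds, cut at about 42% in these data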
GRK2 inh = blocks RNA aptamer binding to human GRK2 | inhibition of aptamer binding, % at 10 µM | 330,000 compounds, 0.59% hits | bead flow cytometry, FAM-aptamer displacement from GRK2 | P25098;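 active = inhibition of aptamer binding above 40%, roughly 3 SD of noise, on plates passing a quality check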;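 note: median bead fluorescence of bound FAM aptamer so fluorescent compounds give negative values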
Target sequence (P25098 whole entry, looked up): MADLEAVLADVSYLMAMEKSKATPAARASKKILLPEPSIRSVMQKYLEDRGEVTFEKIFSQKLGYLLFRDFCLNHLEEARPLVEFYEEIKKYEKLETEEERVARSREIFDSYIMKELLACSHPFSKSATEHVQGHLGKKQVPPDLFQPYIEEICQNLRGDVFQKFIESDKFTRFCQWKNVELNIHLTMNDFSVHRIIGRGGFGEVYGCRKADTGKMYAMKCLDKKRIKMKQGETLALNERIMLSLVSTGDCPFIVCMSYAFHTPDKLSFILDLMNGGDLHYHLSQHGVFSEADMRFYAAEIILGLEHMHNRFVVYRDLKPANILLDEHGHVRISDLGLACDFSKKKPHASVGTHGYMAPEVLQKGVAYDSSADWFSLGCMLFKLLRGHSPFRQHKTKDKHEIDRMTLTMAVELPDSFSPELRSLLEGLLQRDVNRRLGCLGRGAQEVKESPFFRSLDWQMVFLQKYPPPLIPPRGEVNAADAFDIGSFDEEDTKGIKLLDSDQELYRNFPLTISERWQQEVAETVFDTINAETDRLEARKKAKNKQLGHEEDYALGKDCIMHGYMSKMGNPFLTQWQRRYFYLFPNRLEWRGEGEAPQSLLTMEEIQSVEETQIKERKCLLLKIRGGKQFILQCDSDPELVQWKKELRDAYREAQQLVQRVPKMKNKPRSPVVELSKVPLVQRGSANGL
NadD block = inhibitors of Staphylococcus aureus NadD | purified NadD enzyme, colorimetric absorbance read-out | inhibition, % at 20 µM | 360,000 compounds, 0.78% hits; in the data active = inhibition above about 26%
SENP1 inh = inhibitors of human SENP1 SUMO protease catalytic domain | Q9P0U3 | recombinant SENP1 catalytic domain, CyPet-SUMO1-YPet FRET cleavage | inhibition, % at 10 µM | 360,000 compounds, 0.21% hits | AID 624204;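 active = inhibition at least 30% at 10 µM, raw YFP signal under a set limit, fluorescence ratio 0.5 to 1.5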
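system = hSENP1 catalytic domain, recombinant | reagent = SFCypet-SUMO1-SFYpet substrate at 25 nM | doses = one dose per compound, 10 µM, 0.5% DMSO | incubation = enzyme reaction for 50 min at room temperature, dark | measured by = FRET, CFP and YFP emission | controls = no-enzyme low, enzyme-DMSO high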
NadD inh conf = NadD (S. aureus) inhibition, single concentration confirmation; shares compounds with NadD block; purified S. aureus NadD, colorimetric enzyme assay; inhibition, % at 20 µM; 2,000 compounds, 13% hits; in the data active = inhibition mostly above about 42%, no sharp cut-off; inactive = mostly below about 42%
Large screens that a line does not name were inactive (follow-up assays come after a bar, where shown); ! = not active in a repeat. A selection: hits, their analogues and other compounds. The true share with any hit is near 2.5%.

Cc1ccc(-c2csc(/C=C3\SC(C)C(=O)N3CC(=O)Nc3ccccc3F)n2)cc1 (stereo not drawn)	NadD block 32 | NadD inh conf inactive
CC(C)=C1C(=O)NN(c2ccc(F)c(Cl)c2)C1=O	none
O=C(Nc1ccc(F)cc1)c1nc2c(nnn2Cc2cccc3ccccc23)c(=O)[nH]1	NadD block 33 | NadD inh conf inactive
Cc1ccc(NC(=O)CN2C(=O)S/C(=C\c3cccn3-c3cccc(C(=O)O)c3)C2=O)c(C)c1	NadD block 40 | NadD inh conf inactive
Clc1ccc(Cn2c(/C=C/c3ccco3)nc3ccccc32)cc1	NadD block 34.1 | NadD inh conf inactive
COc1ccc(O)c(C(=O)c2cc(SCC(=O)O)c3nc4sc5c(c4c(=O)n3c2)CCCC5)c1	NadD block 46 | NadD inh conf inactive
Cc1ccccc1[C@H](NC1c2ccccc2C=Cc2ccccc21)P(=O)(c1ccccc1)c1ccccc1	NadD block 31 (no result: Beta2AR agonist, GRK2 inh) | NadD inh conf inactive
CNC(=O)NC(=O)CSc1ccc(S(=O)(=O)N(C)C2CCCCC2)cn1	none (no result: GRK2 inh)
O=C(Nc1cccc(C(=O)O)c1)/C(=C/c1ccc([N+](=O)[O-])cc1)NC(=O)c1ccccc1	none
O=c1cc(CN2CCN(S(=O)(=O)c3cccc(Cl)c3)CC2)c2ccc(O)cc2o1	NadD block 35 | NadD inh conf inactive
Cc1cc(C(=O)N/N=C/c2ccc(-c3ccc([N+](=O)[O-])cc3Cl)o2)n[nH]1	NadD block 40 | NadD inh conf inactive
CC[C@]12c3[nH]c4cc(-c5ccco5)ccc4c3CCN1C(=O)[C@@H](CC(=O)NCCC1=CCCCC1)C[C@@H]2C(=O)N1CCN(C(=O)c2ccco2)CC1	NadD block 33 | NadD inh conf inactive
Cc1c2cnn(CC(=O)Nc3c(F)c(F)cc(F)c3F)c(=O)c2c(C)n1Cc1ccccc1F	NadD block 32 | NadD inh conf inactive
O=C(Nc1ccc(C2=NCCN2)cc1)c1ccc(C(=O)Nc2ccc(C3=NCCN3)cc2)c([N+](=O)[O-])c1	NadD block 50 | NadD inh conf inactive
Cc1cc(=O)oc2cc(OCc3ccc(C(=O)OCC(=O)Nc4ccc(N(C)C)cc4)cc3)ccc12	Beta2AR agonist 49, NadD block 35 (no result: GRK2 inh) | NadD inh conf inactive
CC(C)C[C@H]1CNC(=S)N1C[C@H]1CCCN1C[C@H](Cc1ccccc1)N1C[C@H](Cc2ccc(O)cc2)N(CCc2ccccc2)C1=S	none (no result: Beta2AR agonist, GRK2 inh)
COc1ccc(N(CC(=O)N/N=C/c2cccnc2)S(=O)(=O)c2ccc(C)cc2)cc1OC	none
Cc1sc2ncnc(N3CCC(C(=O)Nc4ccc(Cl)c(Cl)c4)CC3)c2c1C	NadD block 42 | NadD inh conf inactive
CCCN(c1ccc(OCC)cc1)S(=O)(=O)c1ccc2c(c1)NC(=O)CO2	none
C/C(=N\NC(=O)c1ccc2c(c1)OCO2)c1ccc(NC(=O)CCCC(=O)O)cc1	none
Cn1cncc1C#Cc1ccc(N2C(c3ccsc3)=Cc3ccc(F)cc3C2c2c[nH]c3ccccc23)cc1 (stereo not drawn)	NadD block 39.0 (no result: Beta2AR agonist, GRK2 inh) | NadD inh conf inactive
CCc1cccc(NC(=O)C2CCN(c3ncnc4sc(C)c(C)c34)CC2)c1	none
O=C(Cn1cnc([N+](=O)[O-])c1)Nc1cc(Oc2ccc(Cl)cc2Cl)cc([N+](=O)[O-])c1	NadD block 31.8 | NadD inh conf inactive
CSc1ccc(NC(=O)CSc2nc3[nH]c(=O)cc(O)c3s2)cc1	NadD block 54 | NadD inh conf inactive
Cc1ccc(C(=O)/C=C/c2ccc(-c3ccc(C)cc3)o2)cc1	NadD block 34 | NadD inh conf inactive
CC1=NN(c2ccc(Cl)cc2)C(=O)C1C(c1ccccc1O)c1c(C)[nH]n(-c2ccc(Cl)cc2)c1=O (stereo not drawn)	NadD block 31 | NadD inh conf 52
CCCNC(=O)C1(C)CCN1C(=O)Cc1ccc(C(C)(C)C)cc1 (stereo not drawn)	none (no result: Beta2AR agonist, GRK2 inh)
COc1ccc(-c2csc(Nc3ccc(S(=O)(=O)Nc4cc(OC)nc(OC)n4)cc3)n2)cc1	NadD block 28 | NadD inh conf inactive
COC(=O)c1ccc(COc2ccccc2/C=C(\C#N)C(=O)Nc2ccc(C)cc2)cc1	none
COc1cc(NS(=O)(=O)c2ccc(N/C=C(\C#N)c3nc4cc(Cl)ccc4o3)cc2)nc(OC)n1	NadD block 39 | NadD inh conf inactive
CN(C)Cc1cc(C(C)(C)C)cc(C(C)(C)C)c1O	none
COc1ccc(CN2C(=O)C(CC(=O)NCc3cccs3)CC(C(=O)N3CCOCC3)=C2C)cc1 (stereo not drawn)	none (no result: Beta2AR agonist, GRK2 inh)
COCCn1c(SC(C)C(=O)Nc2ncc(Cl)cc2Cl)nc2ccccc21 (stereo not drawn)	none
C#CCOCCOCCOCCNc1nc(N2CCOCC2)nc(N2CCN(C(=O)[C@H](CCCCN)n3cc(CCC(=O)O)nn3)CC2)n1	none (no result: GRK2 inh)
Cc1ccc(C)c(S(=O)(=O)c2c(N)n(/N=C/c3ccco3)c3nc4ccccc4nc23)c1	NadD block 31.5 | NadD inh conf inactive
CC1=CC(=O)N(c2cccc3c(N4C(=O)C=C(C)C4=O)cccc23)C1=O	NadD block 57.6 (no result: GRK2 inh) | NadD inh conf inactive
NS(=O)(=O)c1ccc(NC(=O)CN2CCN(Cc3ccccc3)CC2)cc1	none
COc1ccc(NC(=O)Nc2cccc3c2O[C@@H](CN(C)S(=O)(=O)c2cn(C)cn2)[C@@H](C)CN([C@H](C)CO)C3=O)cc1	none
CC(C)Oc1cccc(C(=O)C2CCCN(C(=O)c3ccnn3C)C2)c1 (stereo not drawn)	none
COc1ccc(CC(Cc2ccc(OC)c(OC)c2)NC=O)cc1OC	none (no result: Beta2AR agonist, GRK2 inh)
O=C/C(=C\Nc1ccc(Cl)cn1)c1nc2cc(Cl)ccc2o1	NadD block 37.7 | NadD inh conf inactive
O=C(O)CCN1C(=O)/C(=C2\C(=O)N(Cc3ccc(F)cc3)c3ccccc32)SC1=S	none
COc1cc(/C=C/C(=O)Nc2ccc(OC)c(S(=O)(=O)N3CCOCC3)c2)ccc1OC(F)F	none
CC(C)CC(C(=O)Nc1oc(-c2ccco2)c(-c2ccco2)c1C#N)N1C(=O)c2ccccc2C1=O (stereo not drawn)	NadD block 48 | NadD inh conf 47
CCOc1ccccc1/C=N/NC(=O)Cc1csc(Nc2cccc(C(F)(F)F)c2)n1	NadD block 38 | NadD inh conf inactive
